Laboratory results: ChEMBL document CHEMBL1287652, “QSAR modeling, synthesis and bioassay of diverse leukemia RPMI-8226 cell line active agents” (2010)

Legend:
Format in all cases: functional
[1] = tested on: HOP-92; experiment: Antitumor activity against human HOP92 cells at 10 uM after 48 hrs by sulforhodamine B assay relative to control; settings: HOP-92, 48 h, values are per cent of control
Procedure, shortened: (§1)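 Single-dose screen in a 55-line panel. Cells in RPMI-1640 with 5% FBS and 2 mM glutamine were preincubated for 24 h, then exposed to compound (DMSO stock diluted in medium) for 48 h at 37 °C with 5% CO2. Cells were fixed with cold TCA, stained with 0.4% SRB in 1% acetic acid, and dye was solubilized in 10 mM Tris base and read at 515 nm. Growth is given as percent of untreated control.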

[2] = tested on: MDA-MB-231; experiment: Antitumor activity against human MDA-MB-231 cells at 10 uM after 48 hrs by sulforhodamine B assay relative to control; settings: MDA-MB-231, 48 h, values are per cent of control; procedure, shortened: as §1
[3] = tested on: NCI-H23; experiment: Antitumor activity against human NCI-H23 cells at 10 uM after 48 hrs by sulforhodamine B assay relative to control; settings: NCI-H23, 48 h, values are per cent of control
Procedure, shortened: (§2)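 NCI panel lines were grown in RPMI-1640 with 5% FBS and 2 mM L-glutamine and seeded at 5000–40,000 cells/well according to doubling time. After 24 h at 37 °C, 5% CO2, one dose from a DMSO stock was added for 48 h. Cells were TCA-fixed (10% final adherent, 16% suspension), SRB-stained and read at 515 nm. Percent growth is relative to untreated control.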

[4] = tested on: NCI-H522; experiment: Antitumor activity against human NCI-H522 cells at 10 uM after 48 hrs by sulforhodamine B assay relative to control; settings: NCI-H522, 48 h, values are per cent of control; procedure, shortened: as §2
[5] = tested on: PC-3; experiment: Antitumor activity against human PC3 cells at 10 uM after 48 hrs by sulforhodamine B assay relative to control; settings: PC-3, 48 h, values are per cent of control; procedure, shortened: as §2
[6] = tested on: NCI/ADR-RES; experiment: Antitumor activity against human NCI/ADR-RES cells at 10 uM after 48 hrs by sulforhodamine B assay relative to control; settings: values are per cent of control; procedure, shortened: as §2
[7] = tested on: A498; experiment: Antitumor activity against human A498 cells at 10 uM after 48 hrs by sulforhodamine B assay relative to control; settings: A498, 48 h, values are per cent of control; procedure, shortened: as §1
[8] = tested on: TK-10; experiment: Antitumor activity against human TK10 cells at 10 uM after 48 hrs by sulforhodamine B assay relative to control; settings: TK-10, 48 h, values are per cent of control
Procedure, shortened: (§3)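 NCI panel line grown in RPMI-1640 with 5% FBS and 2 mM L-glutamine, plated at 5000–40,000 cells/well, 24 h preincubation. Single final 10 µM from DMSO stock, 48 h at 37 °C, 5% CO2. TCA fixation (10% adherent, 16% suspension), SRB stain, absorbance 515 nm. Percent growth relative to untreated control.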

[9] = tested on: SF-268; experiment: Antitumor activity against human SF268 cells at 10 uM after 48 hrs by sulforhodamine B assay relative to control; settings: SF-268, 48 h, values are per cent of control; procedure, shortened: as §2
[10] = tested on: SK-OV-3; experiment: Antitumor activity against human SKOV3 cells at 10 uM after 48 hrs by sulforhodamine B assay relative to control; settings: SK-OV-3, 48 h, values are per cent of control; procedure, shortened: as §2
[11] = tested on: UACC-62; experiment: Antitumor activity against human UACC62 cells at 10 uM after 48 hrs by sulforhodamine B assay relative to control; settings: UACC-62, 48 h, values are per cent of control; procedure, shortened: as §3
[12] = tested on: M14; experiment: Antitumor activity against human M14 cells at 10 uM after 48 hrs by sulforhodamine B assay relative to control; settings: M14, 48 h, values are per cent of control; procedure, shortened: as §1
[13] = tested on: LOX IMVI; experiment: Antitumor activity against human LOXIMVI cells at 10 uM after 48 hrs by sulforhodamine B assay relative to control; settings: values are per cent of control; procedure, shortened: as §1
[14] = tested on: HCT-15; experiment: Antitumor activity against human HCT15 cells at 10 uM after 48 hrs by sulforhodamine B assay relative to control; settings: HCT-15, 48 h, values are per cent of control; procedure, shortened: as §1
[15] = tested on: HOP-62; experiment: Antitumor activity against human HOP62 cells at 10 uM after 48 hrs by sulforhodamine B assay relative to control; settings: HOP-62, 48 h, values are per cent of control; procedure, shortened: as §1
[16] = tested on: SN12C; experiment: Antitumor activity against human SN12C cells at 10 uM after 48 hrs by sulforhodamine B assay relative to control; settings: values are per cent of control; procedure, shortened: as §2
[17] = tested on: OVCAR-4; experiment: Antitumor activity against human OVCAR4 cells at 10 uM after 48 hrs by sulforhodamine B assay relative to control; settings: OVCAR-4, 48 h, values are per cent of control; procedure, shortened: as §2
[18] = tested on: SF-539; experiment: Antitumor activity against human SF539 cells at 10 uM after 48 hrs by sulforhodamine B assay relative to control; settings: SF-539, 48 h, values are per cent of control; procedure, shortened: as §2
[19] = tested on: SR; experiment: Antitumor activity against human SR cells at 10 uM after 48 hrs by sulforhodamine B assay relative to control; settings: values are per cent of control; procedure, shortened: as §3
[20] = tested on: HCT-116; experiment: Antitumor activity against human HCT116 cells at 10 uM after 48 hrs by sulforhodamine B assay relative to control; settings: HCT-116, 48 h, values are per cent of control; procedure, shortened: as §1
[21] = tested on: SF-295; experiment: Antitumor activity against human SF295 cells at 10 uM after 48 hrs by sulforhodamine B assay relative to control; settings: SF-295, 48 h, values are per cent of control; procedure, shortened: as §2
[22] = tested on: OVCAR-3; experiment: Antitumor activity against human OVCAR-3 cells at 10 uM after 48 hrs by sulforhodamine B assay relative to control; settings: OVCAR-3, 48 h, values are per cent of control; procedure, shortened: as §2
[23] = tested on: KM12; experiment: Antitumor activity against human KM12 cells at 10 uM after 48 hrs by sulforhodamine B assay relative to control; settings: KM12, 48 h, values are per cent of control; procedure, shortened: as §1
[24] = tested on: MCF7; experiment: Antitumor activity against human MCF7 cells at 10 uM after 48 hrs by sulforhodamine B assay relative to control; settings: MCF7, 48 h, values are per cent of control; procedure, shortened: as §1
[25] = tested on: CCRF-CEM; experiment: Antitumor activity against human CCRF-CEM cells at 10 uM after 48 hrs by sulforhodamine B assay relative to control; settings: values are per cent of control; procedure, shortened: as §1
[26] = tested on: IGROV-1; experiment: Antitumor activity against human IGROV1 cells after 48 hrs by sulforhodamine B assay; settings: IGROV-1, 48 h
Procedure, shortened: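 Cells were grown in RPMI-1640 with 5% FBS and 2 mM L-glutamine, plated at 5000–40,000 cells/well, and preincubated for 24 h. A time-zero plate was TCA-fixed. Compounds were added from DMSO stock at five concentrations for 48 h at 37 °C. Cells were fixed with TCA (adherent 10%, suspension 16%) and stained with SRB, and A515 was read. GI50 and TGI were calculated from Tz, control and test absorbances.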

[27] = tested on: U-251; experiment: Antitumor activity against human U251 cells after 48 hrs by sulforhodamine B assay; settings: U-251, 48 h
Procedure, shortened: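 Cells grown in RPMI-1640 with 5% FBS and 2 mM glutamine, plated and preincubated 24 h; time-zero plates TCA-fixed. Five-level serial dilutions added, 48 h at 37 °C. TCA fixation, SRB staining, absorbance 515 nm. GI50 derived from [(Ti−Tz)/(C−Tz)]×100 = 50; TGI is concentration giving 100% growth inhibition.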

Compound | growth, % of control at 10 µM [2] [%] | growth, % of control at 10 µM [3] [%] | growth, % of control at 10 µM [4] [%] | growth, % of control at 10 µM [5] [%] | growth, % of control at 10 µM [6] [%] | growth, % of control at 10 µM [7] [%] | growth, % of control at 10 µM [8] [%] | growth, % of control at 10 µM [9] [%] | growth, % of control at 10 µM [10] [%] | growth, % of control at 10 µM [11] [%] | growth, % of control at 10 µM [12] [%] | growth, % of control at 10 µM [13] [%] | growth, % of control at 10 µM [14] [%] | growth, % of control at 10 µM [15] [%] | growth, % of control at 10 µM [16] [%] | growth, % of control at 10 µM [17] [%] | growth, % of control at 10 µM [18] [%] | growth, % of control at 10 µM [19] [%] | growth, % of control at 10 µM [20] [%] | growth, % of control at 10 µM [21] [%] | further results
COc1ccc(NC(=O)Nc2ccc(OCCCOc3ccc(NC(=O)Nc4ccc(OC)cc4)cc3)cc2)cc1 | 93.3 | 94.5 | 98.3 | 108 | 94.4 | 144 | 123 | 103 | 88.4 | 109 | 95.5 | 99.3 | 118 | 95.7 | 87.3 | 109 | 86.7 | 90.4 | 83.3 | 71.7 | growth, % of control at 10 µM [1]: 81.5%; growth, % of control at 10 µM [22]: 116%; growth, % of control at 10 µM [23]: 117%; growth, % of control at 10 µM [24]: 55%
O=C(Nc1ccc(Cl)cc1)Nc1ccc(OCCCOc2ccc(NC(=O)Nc3ccc(Cl)cc3)cc2)cc1 | 111 | 96.5 | 91.6 | 93 | 99.8 | 107 | 129 | 125 | 122 | 98.9 | 96.7 | 98.1 | 117 | 96.2 | 105 | 110 | 91.8 | 88.7 | 94.8 | 97.3 | growth, % of control at 10 µM [1]: 181%; growth, % of control at 10 µM [25]: 157%; growth, % of control at 10 µM [22]: 112%; growth, % of control at 10 µM [23]: 110%; growth, % of control at 10 µM [24]: 103%
COc1ccc(NC(=O)Nc2ccccc2OCCCOc2ccccc2NC(=O)Nc2ccc(OC)cc2)cc1 | 34 | 2.8 | 63.7 | -36.5 | 59.8 | -9.3 | 22 | 50.7 | 7.9 | 3.9 | 61.4 | 23.7 | 65.5 | 38.5 | -21.3 | -67.2 | -29.6 | -39.7 | -36.8 | 49 | GI50 [26]: > 100 µM; TGI [26]: > 100 µM; growth, % of control at 10 µM [25]: -7.12%; GI50 [27]: 3.7 µM; TGI [27]: 28.8 µM; growth, % of control at 10 µM [22]: -11.4%; growth, % of control at 10 µM [23]: 23.8%; growth, % of control at 10 µM [24]: 28.2%
